Assay results as given in paper PMC4284021 (The Journal of Pharmacy and Pharmacology, 2014).
Where “and” joins values, the source holds several entries; their conditions need not be identical. Identical values can stand only once. Entries after “also recorded” stand apart in the source; their conditions may differ. Marks after values point to notes of the source that are not given here.

Assays:
[1] = system: HDL-C and LDL-C; assay: Emax model of plasma evacetrapib exposure; format: in vivo, human; settings: model estimate (90% CI)
Procedure, shortened: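 Change from baseline in HDL-C and LDL-C on Day 14 was fitted against steady-state plasma AUC. AUC came from LC/MS/MS and non-compartmental analysis. Model: Emax, the maximal response, and EAUC50, the AUC giving 50% of the maximal response.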

[2] = system: CETP mass; assay: Serum CETP mass by sandwich ELISA in healthy subjects; format: in vivo, human; settings: for CETP mass: Mean % change from baseline (90% CI) / CETP mass: Mean % change vs placebo (90 % CI): trough (predose) day 14
Procedure, shortened: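 CETP mass was measured in serum by sandwich ELISA. Samples were taken at baseline and on Days 2, 7 and 14 of once-daily oral dosing (10–600 mg) or placebo.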

[3] = system: healthy volunteers; settings: doses of up to 1200 mg for 10 days; cited from earlier work
[4] = system: dyslipidemic patients; settings: cited from earlier work
[5] = system: apolipoproteins (apo AI, apo AII, apo B, apo E); assay: Apolipoprotein concentrations by immunoturbidimetric methods in healthy subjects; format: in vivo, human; settings: for Apo AI: Mean % change from baseline (90% CI) / Apo AI: Mean % change vs placebo (90 % CI) / Apo AII: Mean % change from baseline (90% CI) / Apo AII: Mean % change vs placebo (90 % CI) / Apo B: Mean % change from baseline (90% CI) / Apo B: Mean % change vs placebo (90 % CI) / Apo E: Mean % change from baseline (90% CI) / Apo E: Mean % change vs placebo (90 % CI) / Ratio of apo B/apo AI: Mean % change from baseline (90% CI) / Ratio of apo B/apo AI: Mean % change vs placebo (90 % CI): day 14
Procedure, shortened: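 Healthy adults took placebo or test compound (10, 100, 300, 600 mg) as capsules once daily with a low-fat meal for 14–15 days. Apo AI, AII, B and E were measured by immunoturbidimetry on a Roche Modular analyser. Values are percent change from baseline to Day 14, including all randomized subjects given at least one dose.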

[6] = system: healthy subjects; assay: 24-h ambulatory blood pressure monitoring; format: in vivo, human; settings: for effect on 24-h ambulatory systolic or diastolic blood pressure: 600 mg compared with placebo
Procedure, shortened: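 Double-blind crossover cohort (n = 15): placebo or 600 mg/day oral test compound for 14 days, then the other treatment after a 21-day washout. Subjects wore the ambulatory monitor about 12 h before Day 1 baseline. On Day 14, dosing came about 1 h after monitoring began. Readings every 20 min by day, every 30 min at night. The first hour was excluded. Value is mean SBP/DBP over the 24 h after dosing.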

[7] = AUC producing 50% of maximal response
[8] = Phase 2, nearly 400 dyslipidemic patients
[9] = 600 mg, 24-h ABPM, Day 1 (baseline), mean (90% CI)
[10] = 600 mg/day for 14 days, 24-h ABPM
[11] = 600 mg/day for 14 days, 24-h ABPM, (90% CI)
[12] = 600 mg/day, 24-h ABPM, Day 14, mean (90% CI)

Cc1cc(C)c2c(c1)[C@@H](N(Cc1cc(C(F)(F)F)cc(C(F)(F)F)c1)c1nnn(C)n1)CCCN2C[C@H]1CC[C@H](C(=O)O)CC1 [evacetrapib]
EAUC50 for the HDL-C model [1, 7]: 4110 ng·h/mL | EAUC50 for the LDL-C model [1, 7]: 582 (194 to 1810) ng · h/ml | maximum theoretical change from baseline for HDL-C (Emax) ([1]; after 14 days of dosing): 126% | maximum theoretical change from baseline for LDL-C (Emax) ([1]; after 14 days of dosing): −28.2% | CETP mass: Mean % change from baseline (90% CI) ([2]; 10 mg/day): 20.18 (9.92, 30.45) % | CETP mass: Mean % change vs placebo (90 % CI) ([2]; 10 mg/day): 20.58 (11.28, 29.88) ^*** % | CETP mass: Mean % change from baseline (90% CI) ([2]; 100 mg/day): 95.77 (82.14, 109.41) % | CETP mass: Mean % change vs placebo (90 % CI) ([2]; 100 mg/day): 96.17 (76.37, 115.97) ^*** % | CETP mass: Mean % change from baseline (90% CI) ([2]; 300 mg/day): 131.72 (122.10, 141.34) % | CETP mass: Mean % change vs placebo (90 % CI) ([2]; 300 mg/day): 132.12 (115.85, 148.38) ^*** % | CETP mass: Mean % change from baseline (90% CI) ([2]; 600 mg/day): 145.34 (133.29, 157.39) % | CETP mass: Mean % change vs placebo (90 % CI) ([2]; 600 mg/day): 145.73 (128.99, 162.48) ^*** % | CETP mass approximately 2 weeks after the last dose ([2]; human, in vivo): returned to levels at or near baseline; also recorded: returned to baseline | QT interval prolongation [3]: no evidence of QT interval prolongation | tolerability [3]: well tolerated | tolerability ([4]; 12 weeks, daily doses up to 500 mg monotherapy or 100 mg with a statin): well tolerated | decrease in LDL-C [4, 8]: up to 36% | increase in HDL-C levels [4, 8]: up to 129% | effects on blood pressure or mineralocorticoid activity ([4]; Phase 2): without having effects | Apo AI: Mean % change from baseline (90% CI) ([5]; 10 mg/day): 3.53 (−2.23, 9.30) % | Apo AI: Mean % change vs placebo (90 % CI) ([5]; 10 mg/day): 15.29 (7.74, 22.84) ^** % | Apo AII: Mean % change from baseline (90% CI) ([5]; 10 mg/day): −1.30 (−5.34, 2.73) % | Apo AII: Mean % change vs placebo (90 % CI) ([5]; 10 mg/day): 4.29 (−0.90, 9.48) % | Apo B: Mean % change from baseline (90% CI) ([5]; 10 mg/day): −8.09 (−13.41, −2.77) % | Apo B: Mean % change vs placebo (90 % CI) ([5]; 10 mg/day): −15.05 (−22.68, −7.43) ^** % | Apo E: Mean % change from baseline (90% CI) ([5]; 10 mg/day): 19.70 (5.10, 34.30) % | Apo E: Mean % change vs placebo (90 % CI) ([5]; 10 mg/day): 8.36 (−2.89, 19.60) % | Ratio of apo B/apo AI: Mean % change from baseline (90% CI) ([5]; 10 mg/day): −6.87 (−12.72, −1.02) % | Ratio of apo B/apo AI: Mean % change vs placebo (90 % CI) ([5]; 10 mg/day): −26.63 (−34.88, −18.38) ^*** % | Apo AI: Mean % change from baseline (90% CI) ([5]; 100 mg/day): 24.61 (20.07, 29.15) % | Apo AI: Mean % change vs placebo (90 % CI) ([5]; 100 mg/day): 36.37 (27.66, 45.08) ^*** % | Apo AII: Mean % change from baseline (90% CI) ([5]; 100 mg/day): 8.85 (4.69, 13.02) % | Apo AII: Mean % change vs placebo (90 % CI) ([5]; 100 mg/day): 14.44 (7.16, 21.72) ^** % | Apo B: Mean % change from baseline (90% CI) ([5]; 100 mg/day): −17.64 (−20.84, −14.43) % | Apo B: Mean % change vs placebo (90 % CI) ([5]; 100 mg/day): −24.60 (−31.28, −17.92) ^*** % | Apo E: Mean % change from baseline (90% CI) ([5]; 100 mg/day): 55.81 (36.13, 75.50) % | Apo E: Mean % change vs placebo (90 % CI) ([5]; 100 mg/day): 44.47 (14.63, 74.30) ^* % | Ratio of apo B/apo AI: Mean % change from baseline (90% CI) ([5]; 100 mg/day): −31.84 (−35.59, −28.09) % | Ratio of apo B/apo AI: Mean % change vs placebo (90 % CI) ([5]; 100 mg/day): −51.60 (−59.36, −43.83) ^*** % | Apo AI: Mean % change from baseline (90% CI) ([5]; 300 mg/day): 28.75 (23.70, 33.80) % | Apo AI: Mean % change vs placebo (90 % CI) ([5]; 300 mg/day): 40.50 (31.66, 49.34) ^*** % | Apo AII: Mean % change from baseline (90% CI) ([5]; 300 mg/day): 11.93 (7.75, 16.10) % | Apo AII: Mean % change vs placebo (90 % CI) ([5]; 300 mg/day): 17.52 (10.86, 24.17) ^*** % | Apo B: Mean % change from baseline (90% CI) ([5]; 300 mg/day): −18.85 (−22.45, −15.25) % | Apo B: Mean % change vs placebo (90 % CI) ([5]; 300 mg/day): −25.81 (−32.59, −19.04) ^*** % | Apo E: Mean % change from baseline (90% CI) ([5]; 300 mg/day): 76.75 (62.23, 91.28) % | Apo E: Mean % change vs placebo (90 % CI) ([5]; 300 mg/day): 65.40 (40.39, 90.42) ^*** % | Ratio of apo B/apo AI: Mean % change from baseline (90% CI) ([5]; 300 mg/day): −35.69 (−39.92, −31.46) % | Ratio of apo B/apo AI: Mean % change vs placebo (90 % CI) ([5]; 300 mg/day): −55.45 (−63.26, −47.63) ^*** % | decrease in apo B ([5]; 600 mg, Day 14, vs placebo): 26% and 26.1% | decrease in apo B/AI ratio ([5]; 600 mg, Day 14, vs placebo): 56.5% | Apo AI: Mean % change from baseline (90% CI) ([5]; 600 mg/day): 29.93 (24.51, 35.35) % | Apo AI: Mean % change vs placebo (90 % CI) ([5]; 600 mg/day): 42% and 41.7% and 41.69 (32.70, 50.67) ^*** % | Apo AII: Mean % change from baseline (90% CI) ([5]; 600 mg/day): 12.91 (8.06, 17.77) % | Apo AII: Mean % change vs placebo (90 % CI) ([5]; 600 mg/day): 18.5% and 18.50 (11.71, 25.29) ^*** % | Apo B: Mean % change from baseline (90% CI) ([5]; 600 mg/day): −19.17 (−22.94, −15.41) % | Apo B: Mean % change vs placebo (90 % CI) ([5]; 600 mg/day): −26.14 (−32.97, −19.30) ^*** % | Apo E: Mean % change from baseline (90% CI) ([5]; 600 mg/day): 85.48 (65.47, 105.49) % | Apo E: Mean % change vs placebo (90 % CI) ([5]; 600 mg/day): 74.1% and 74.13 (47.95, 100.31) ^*** % | Ratio of apo B/apo AI: Mean % change from baseline (90% CI) ([5]; 600 mg/day): −36.74 (−41.23, −32.25) % | Ratio of apo B/apo AI: Mean % change vs placebo (90 % CI) ([5]; 600 mg/day): −56.50 (−64.39, −48.61) ^*** % | effect on 24-h ambulatory systolic or diastolic blood pressure [6]: No significant differences | effect on 24-h ambulatory systolic or diastolic blood pressure ([6]; listed as Evacetrapib): did not produce any significant effect | correlation between exposure and blood pressure (Spearman's rank correlation coefficient) ([6]; 600 mg crossover cohort, P = 0.964): 0.00954 | Diastolic blood pressure, Day 1 mean [6, 9]: 68.27 (64.82, 71.72) mmHg | Systolic blood pressure, Day 1 mean [6, 9]: 112.16 (109.12, 115.19) mmHg | Diastolic blood pressure, Difference (comparison with placebo) [6, 10]: −2.28 mmHg | Systolic blood pressure, Difference (comparison with placebo) [6, 10]: −1.96 mmHg | Diastolic blood pressure, LS mean change [6, 11]: 0.60 (−1.45, 2.65) mmHg | Systolic blood pressure, LS mean change [6, 11]: −0.27 (−2.64, 2.11) mmHg | Diastolic blood pressure, Day 14 mean [6, 12]: 73.72 (70.26, 77.18) mmHg | Systolic blood pressure, Day 14 mean [6, 12]: 118.28 (113.78, 122.77) mmHg
